Assay results from ChEMBL document CHEMBL4610127, “Novel Autotaxin Inhibitor for the Treatment of Idiopathic Pulmonary Fibrosis: A Clinical Candidate Discovered Using DNA-Encoded Chemistry” (J Med Chem, 2020).
Activity calls are given as the source filed them. No cut-off for these calls is given here.

system: Mus musculus; test: Anti-fibrotic activity in C57BL/6 mouse model of bleomycin-induced lung fibrosis assessed as reduction in hydroxyproline levels at 30 to 100 mg/kg, po BID dosed until day 21 starting one day prior to bleomycin treatment; assay type: functional, organism-based
Procedure, shortened: (§1)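 Mice received oral doses of 30, 100 or 300 mg/kg BID. Prophylactic arm started one day before bleomycin; therapeutic arm started seven days after. Mice were sacrificed 21 days post-bleomycin and lung hydroxyproline was measured per mouse. Group medians were compared with bleomycin + vehicle by p-value. Reference inhibitor control: 30 and 100 mg/kg BID.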

| Compound | Activity |
| --- | --- |
| CCc1nc2c(C)cc(N3CCN(CC(=O)N4CC(O)C4)CC3)cn2c1N(C)c1nc(-c2ccc(F)cc2)c(C#N)s1 | Active |

system: Mus musculus; test: Anti-fibrotic activity in C57BL/6 mouse model of bleomycin-induced lung fibrosis assessed as reduction in hydroxyproline levels at 30 to 100 mg/kg, po BID for 21 days dosed 7 days after bleomycin treatment; assay type: functional, organism-based; procedure, shortened: as §1

| Compound | Activity |
| --- | --- |
| CCc1nc2c(C)cc(N3CCN(CC(=O)N4CC(O)C4)CC3)cn2c1N(C)c1nc(-c2ccc(F)cc2)c(C#N)s1 | Active |

target: T1, Autotaxin (Homo sapiens, UniProt Q13822); test: Inhibition of C-terminal FLAG-tagged human autotaxin expressed in Freestyle 293 cells assessed as reduction in choline release from LPC 16:0 pre-incubated for 10 mins before LPC addition and measured after 1 hr by choline oxidase/HRP coupled assay; assay type: cell-based

| Compound | IC50 |
| --- | --- |
| CC(C)[C@@H](NC(=O)c1cc(C(F)(F)F)ccc1F)C(=O)N1CCC2(CC1)C(=O)N(C)C(=O)N2c1cccc(Cl)c1 | 46 nM |
| CN1C(=O)N(c2ccc3[nH]ncc3c2)C2(CCN(C(=O)CNC(=O)c3cc(C(F)(F)F)ccc3F)CC2)C1=O | 10000 nM |
| Cc1ccc(N2C(=O)N(C)C(=O)C23CCN(C(=O)[C@H](NC(=O)c2cc(C(F)(F)F)ccc2F)C(C)C)CC3)cc1 | 38 nM |
| Cc1ccc(C(F)(F)F)cc1C(=O)N[C@@H](C(=O)N1CCC2(CC1)C(=O)N(C)C(=O)N2c1ccc2[nH]ncc2c1)C(C)C | 4900 nM |
| CNC(=O)CN1CN(c2ccccc2)C2(CCN(C(=O)[C@H](NC(=O)c3cccc(C)c3F)C3CCCCC3)CC2)C1=O | 86 nM |
| CN1C(=O)N(c2ccc3[nH]ncc3c2)C2(CCN(C(=O)[C@H](NC(=O)c3cc(C(F)(F)F)ccc3F)C3CCCC3)CC2)C1=O | 34 nM |
| CC(C)[C@H](NC(=O)c1cc(C(F)(F)F)ccc1F)C(=O)N1CCC2(CC1)C(=O)N(C)C(=O)N2c1ccc2[nH]ncc2c1 | 10000 nM |
| CC(C)[C@@H](NC(=O)c1cccc(C(F)(F)F)c1)C(=O)N1CCC2(CC1)C(=O)N(C)C(=O)N2c1ccc2[nH]ncc2c1 | 340 nM |
| Cc1cccc(C(=O)N[C@@H](C(=O)N2CCC3(CC2)C(=O)N(C)CN3c2ccccn2)C2CCCCC2)c1 | 905 nM |
| CC(C)[C@@H](NC(=O)c1cc(C(F)(F)F)ccc1F)C(=O)N1CCC2(CC1)C(=O)N(C)CN2c1ccc2[nH]ncc2c1 | 13.4 nM |
| CC(C)[C@@H](NC(=O)c1cc(C(F)(F)F)ccc1Cl)C(=O)N1CCC2(CC1)C(=O)N(C)C(=O)N2c1ccc2[nH]ncc2c1 | 1470 nM |
| CC(C)[C@@H](NC(=O)c1cc(C(F)(F)F)ccc1F)C(=O)N1CCC2(CC1)C(=O)N(C)C(=O)N2c1ccc(C(=O)O)cc1 | 31 nM |
| Cc1cccc(C(=O)N[C@@H](C(=O)N2CCC3(CC2)C(=O)N(C)CN3C2CC2)C2CCCCC2)c1F | 819 nM |
| CC(C)[C@@H](NC(=O)c1cc(C(F)(F)F)ccc1F)C(=O)N1CCC2(CC1)C(=O)N(C)C(=O)N2c1ccccc1 | 100 nM |
| Cc1cccc(C(=O)N[C@H](C(=O)N2CCC3(CC2)C(=O)N(C)CN3c2ccccc2)C2CCOCC2)c1 | 10000 nM |
| Cc1cccc(C(=O)N[C@@H](C(=O)N2CCC3(CC2)C(=O)N(C)CN3c2ccccc2)C2CCOCC2)c1 | 623 nM |
| Cc1cccc(C(=O)N[C@@H](C(=O)N2CCC3(CC2)C(=O)N(C)CN3c2ccccc2)C2CCCCC2)c1F | 56 nM |
| Cc1cccc(C(=O)N[C@@H](C(=O)N2CCC3(CC2)C(=O)N(C)C(=O)N3c2ccccc2)C(C)C)c1F | 683 nM |

target: T1, Autotaxin; test: Inhibition of C-terminal FLAG-tagged human autotaxin expressed in Freestyle 293 cells using synthetic substrate FS-3 by fluorescence based assay; assay type: cell-based

| Compound | IC50 |
| --- | --- |
| CNC(=O)CN1CN(c2ccccc2)C2(CCN(C(=O)[C@H](NC(=O)c3cccc(Cl)c3)C3CCCCC3)CC2)C1=O | 3.5 nM |
| CNC(=O)CN1CN(c2ccccc2)C2(CCN(C(=O)[C@H](NC(=O)c3ccccc3)C3CCCCC3)CC2)C1=O | 350 nM |
| CC(C)[C@@H](NC(=O)c1cccc(F)c1)C(=O)N1CCC2(CC1)C(=O)N(C)CN2c1ccccc1 | 2.2 nM |
| CNC(=O)CN1CN(c2ccccc2)C2(CCN(C(=O)[C@H](NC(=O)c3cccc(C)c3F)C3CCCCC3)CC2)C1=O | 2 nM |
| Cc1cccc(C(=O)N[C@@H](C(=O)N2CCC3(CC2)C(=O)N(C)CN3c2ccccc2)C(C)C)c1 | 2 nM |
| Cc1cccc(C(=O)N[C@@H](C(=O)N2CCC3(CC2)C(=O)N(C)CN3c2ccccc2)C2CCCCC2)c1F | 1.6 nM |
